Experimental data as given in ChEMBL document CHEMBL1122096, “Narcotic antagonistic potency of bivalent ligands which contain beta-naltrexamine. Evidence for bridging between proximal recognition sites” (1982).

What was measured:
Assay type in all cases: functional
Mus musculus [1] = species: Mus musculus; assay: Tested for the narcotic antagonistic activity by measuring the ratio of the IC50 of the DADLE in the presence and in the absence in mouse vas deferens at 1*10e-7 M
Procedure, shortened: (§1)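 Isolated-tissue antagonism assays: guinea pig ileum (GPI) against ethylketazocine or morphine, with antagonist at 2×10^-8 M; mouse vas deferens (MVD) against DADLE, with antagonist at 1×10^-7 M. The value is the agonist IC50 with antagonist divided by the agonist IC50 without antagonist, both measured in the same preparation, reported ± SE.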

Cavia porcellus [2] = species: Cavia porcellus; assay: Partial agonist activity was determined by measuring the % maximum agonist response in guinea pig ileum at 5*10e-7 M concentration of compound
Cavia porcellus [3] = species: Cavia porcellus; assay: Tested for the narcotic antagonistic activity by measuring the ratio of the IC50 of the morphine in the presence and in the absence in guinea pig ileum at 2*10e-8M; procedure, shortened: as §1
Cavia porcellus [4] = species: Cavia porcellus; assay: Tested for the narcotic antagonistic activity by measuring the ratio of the IC50 of the ethylketazocine in the presence and in the absence in guinea pig ileum at 2*10e-8M; procedure, shortened: as §1
Mus musculus [5] = species: Mus musculus; assay: Partial agonist activity by measuring the % maximum agonist response in mouse vas deferens at 1*10e-7 M concentration of compound
Cavia porcellus [6] = species: Cavia porcellus; assay: Partial agonist activity was determined by measuring the % maximum agonist response in guinea pig ileum at 1*10e-8 M concentration of compound
Cavia porcellus [7] = species: Cavia porcellus; assay: Partial agonist activity was determined by measuring the % maximum agonist response in guinea pig ileum at 3*10e-8 M concentration of compound
Mus musculus [8] = species: Mus musculus; assay: Partial agonist activity by measuring the % maximum agonist response in mouse vas deferens at 1*10e-6 M concentration of compound
Cavia porcellus [9] = species: Cavia porcellus; assay: Partial agonist activity was determined by measuring the % maximum agonist response in guinea pig ileum at 1*10e-6 M concentration of compound

Compound | IC50 ratio (Mus musculus [1]) | Max agonist response (Cavia porcellus [2]) [%] | IC50 ratio (Cavia porcellus [3]) | IC50 ratio (Cavia porcellus [4]) | Max agonist response (Mus musculus [5]) [%] | Max agonist response (Cavia porcellus [6]) [%] | Max agonist response (Cavia porcellus [7]) [%] | Max agonist response (Mus musculus [8]) [%] | Max agonist response (Cavia porcellus [9]) [%]
Oc1ccc2c3c1O[C@H]1[C@H](NCCOCCOCCOCCOCCOCCN[C@H]4CC[C@]5(O)C6Cc7ccc(O)c8c7C5(CCN6CC5CC5)[C@@H]4O8)CC[C@@]4(O)C(C2)N(CC2CC2)CCC314 | 30.67 | 60 | 5.75 | 2.61 | 26 |  |  |  | 
Oc1ccc2c3c1O[C@H]1[C@H](NCCOCCOCCN[C@H]4CC[C@]5(O)C6Cc7ccc(O)c8c7C5(CCN6CC5CC5)[C@@H]4O8)CC[C@@]4(O)C(C2)N(CC2CC2)CCC314 | 7.17 |  | 3.24 | 16.91 | 32 | 10 |  |  | 
Cc1ccc(S(=O)(=O)OCCOCCOCCN[C@@H]2CC[C@@]3(O)C4Cc5ccc(O)c6c5C3(CCN4CC3CC3)[C@H]2O6)cc1 (stereo not given in full) | 4.29 |  | 3.78 | 3.96 | 27 |  | 57 |  | 
COCCOCCOCCN[C@@H]1CC[C@@]2(O)C3Cc4ccc(O)c5c4C2(CCN3CC2CC2)[C@H]1O5 (stereo not given in full) | 2.09 |  | 3.45 | 1.63 |  |  |  | 49 | 67
